As a reminder, the inhibition is how much of the control response was suppressed. The half-life is the time needed for the level to fall by half in the phase considered. The low end stands for rapid decline, the high end for slow decline.

Activity calls are given as the source filed them.

21 compounds from ChEMBL document CHEMBL1765073, “Synthesis and structure-activity relationship studies of urea-containing pyrazoles as dual inhibitors of cyclooxygenase-2 and soluble epoxide hydrolase” (J Med Chem, 2011) can be followed below.

Data set [1] has as its target T1, Prostaglandin G/H synthase 1 (Ovis aries) (UniProt P05979).
T1 sequence (whole entry): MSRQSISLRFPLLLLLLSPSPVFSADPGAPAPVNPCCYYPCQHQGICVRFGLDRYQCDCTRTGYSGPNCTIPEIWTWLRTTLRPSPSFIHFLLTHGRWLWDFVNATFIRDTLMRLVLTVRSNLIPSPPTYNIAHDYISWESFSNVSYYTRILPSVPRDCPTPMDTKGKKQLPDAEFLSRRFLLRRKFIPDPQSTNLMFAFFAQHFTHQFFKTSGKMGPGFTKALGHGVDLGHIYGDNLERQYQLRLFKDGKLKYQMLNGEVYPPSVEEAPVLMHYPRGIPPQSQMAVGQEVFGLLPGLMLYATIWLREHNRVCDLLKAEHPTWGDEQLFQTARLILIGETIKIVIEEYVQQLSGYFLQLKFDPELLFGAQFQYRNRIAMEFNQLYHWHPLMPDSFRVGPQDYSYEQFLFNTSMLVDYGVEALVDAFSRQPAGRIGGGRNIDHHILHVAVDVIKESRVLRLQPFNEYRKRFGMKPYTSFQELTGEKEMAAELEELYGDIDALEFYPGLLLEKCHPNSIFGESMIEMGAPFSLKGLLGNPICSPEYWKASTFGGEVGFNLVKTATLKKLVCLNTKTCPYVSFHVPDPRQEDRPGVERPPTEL
The experiment in a line: Inhibition of ovine COX-1 at 100 uM after 2 mins by fluorescence assay. The gist of the method:
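Ovine COX-1 was tested in a fluorescent kit assay in 100 mM Tris-HCl, pH 8.0, with heme and ADHP substrate. Inhibitor was added at a final 100 µM, then the reaction was started with arachidonic acid for 2 min at room temperature. Resorufin was read at ex 535/em 590 nm, and % inhibition was taken against a no-inhibitor control.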

For data set [2], the system named is Rattus norvegicus. Put plainly: Antiallodynic activity in Sprague-Dawley rat von Frey hair mechanically-stimulated inflammatory pain model assessed as reversal of LPS-induced decrease in paw withdrawal latency at 10 mg/kg, sc administered 60 mins before LPS challenge.
A short description of data set [3]: Half life in Sprague-Dawley rat at 1 mg/kg, po. The arrangement: dose 1 mg/kg, route oral. The data set is classed as ADME, organism-based. The following applies: in vivo. The method, boiled down: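 Male Sprague-Dawley rats (8 weeks, 250–300 g, n = 4) were dosed orally at 1 mg/kg in oleic-ester-rich triglyceride with 10% PEG 400. Tail-vein blood (10 µL) was taken at 0–24 h, mixed with water and stored at −80 °C. Drug was quantified by LC/MS/MS, and t1/2 came from non-compartmental analysis of each rat.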

A further data set relates to U-937. Put plainly: Cytotoxicity against human U937 cells. The data set is classed as cell-based.
In data set [4] the test system is Rattus norvegicus. The experiment in a line: Toxicity in Sprague-Dawley rat von Frey hair mechanically-stimulated […] pain model assessed as overt signs of behavioral changes at 10 mg/kg, sc after 9 hrs. The note with it: in vivo. The arrangement: dose 10 mg/kg, route subcutaneous. The data set is classed as organism-based. The method, boiled down: (§1)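 Male Sprague-Dawley rats treated s.c. (10 mg/kg, PEG400 vehicle) in the LPS von Frey study were observed over nine hours on the test day. Animals were checked for behavioral changes and for acute signs such as lacrimation, porphyrin exudation, frozen or hunched posture, gasping or chattering.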

Data set [5] has as its system Rattus norvegicus. The experiment in a line: Toxicity in Sprague-Dawley rat von Frey hair mechanically-stimulated […] pain model assessed as acute observable symptoms of toxicity at 10 mg/kg, sc after 9 hrs. The following applies: in vivo. The data set is classed as organism-based. The arrangement: dose 10 mg/kg, route subcutaneous. The method, boiled down:
as §1

The target in data set [6] is T2, Polyunsaturated fatty acid 5-lipoxygenase (Homo sapiens) (UniProt P09917).
T2 sequence (whole entry): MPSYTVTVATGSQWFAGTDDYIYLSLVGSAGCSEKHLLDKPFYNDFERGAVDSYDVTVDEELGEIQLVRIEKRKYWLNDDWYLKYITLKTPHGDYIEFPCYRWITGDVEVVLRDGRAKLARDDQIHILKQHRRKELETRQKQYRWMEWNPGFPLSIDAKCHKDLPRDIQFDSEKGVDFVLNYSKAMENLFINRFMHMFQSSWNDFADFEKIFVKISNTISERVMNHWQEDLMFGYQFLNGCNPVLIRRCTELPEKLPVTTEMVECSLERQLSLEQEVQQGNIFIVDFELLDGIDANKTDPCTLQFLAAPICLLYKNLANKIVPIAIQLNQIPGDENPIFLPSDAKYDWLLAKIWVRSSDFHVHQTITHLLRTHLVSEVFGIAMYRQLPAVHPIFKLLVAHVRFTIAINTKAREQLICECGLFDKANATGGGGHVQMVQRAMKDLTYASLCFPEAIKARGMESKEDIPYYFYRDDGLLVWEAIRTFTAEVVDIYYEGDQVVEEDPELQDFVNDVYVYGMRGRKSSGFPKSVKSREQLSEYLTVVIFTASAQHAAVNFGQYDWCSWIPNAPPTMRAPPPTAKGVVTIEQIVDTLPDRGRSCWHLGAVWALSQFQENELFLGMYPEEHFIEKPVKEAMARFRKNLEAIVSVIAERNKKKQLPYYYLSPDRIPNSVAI
Put plainly: Inhibition of human 5-lipoxygenase at 10 uM.

As to `NS(=O)(=O)c1ccc(-n2nc(CCCNC(=O)NC34CC5CC(CC(C5)C3)C4)cc2-c2ccccc2)cc1`, in data set [1], the inhibition was 7%.

The compound `NS(=O)(=O)c1ccc(-n2nc(CCCNC(=O)Nc3ccccc3)cc2-c2ccccc2)cc1` returned an inhibition in data set [1] of 16%.

As to `O=C(NC12CC3CC(CC(C3)C1)C2)N[C@H]1CC[C@H](Oc2ccc(C(=O)O)cc2)CC1`, in the data set with Rattus norvegicus [2], the result was Active. The same compound came in with an inhibition in data set [1] of 25%.

`CS(=O)(=O)c1ccc(-n2nc(CNC(=O)NC34CC5CC(CC(C5)C3)C4)cc2-c2ccccc2)cc1`: the inhibition in data set [1] was found to be 13%.

With `CC(C)c1cccc(C(C)C)c1NC(=O)NCCCc1cc(-c2ccccc2)n(-c2ccc(S(N)(=O)=O)cc2)n1`, the inhibition in data set [1] came to 6%.

Regarding `CS(=O)(=O)c1ccc(-n2nc(CNC(=O)Nc3cccc(C(F)(F)F)c3)cc2-c2ccccc2)cc1`, the inhibition in data set [1] came to 8%.

Take `CS(=O)(=O)c1ccc(-n2nc(CNC(=O)Nc3ccc(OC(F)(F)F)cc3)cc2-c2ccccc2)cc1`: the inhibition in data set [1] was determined as 10%.

`NS(=O)(=O)c1ccc(-n2nc(CCCNC(=O)Nc3cccc(C(F)(F)F)c3)cc2-c2ccccc2)cc1` gave an inhibition in data set [1] of 27%.

Take `NS(=O)(=O)c1ccc(-n2nc(CCCNC(=O)Nc3ccc(OC(F)(F)F)cc3)cc2-c2ccccc2)cc1`: the half-life in data set [3] was 12 h. Further, in data set [1], the inhibition turned out to be 14%.

In turn, `CS(=O)(=O)c1ccc(-n2nc(CNC(=O)Nc3ccc(C(F)(F)F)cc3)cc2-c2ccccc2)cc1` showed an inhibition in data set [1] of 11%.

For the compound `NS(=O)(=O)c1ccc(-n2nc(CCCNC(=O)Nc3ccc(C(F)(F)F)cc3)cc2-c2ccccc2)cc1`, the Activity entry in the data set on U-937, in the data set on Rattus norvegicus [4] and in the data set on Rattus norvegicus [5] was “Non-toxic” in each case. Moreover, in the data set with Rattus norvegicus [2], the outcome was Active. The inhibition in data set [1] was found to be 23%; in data set [6], 83%.

For the compound `Cc1ccc(-c2cc(C(F)(F)F)nn2-c2ccc(S(N)(=O)=O)cc2)cc1`, in the data set with Rattus norvegicus [2], the outcome was Active. Moreover, the inhibition in data set [6] is 80%.

The compound `CS(=O)(=O)c1ccc(-n2nc(CNC(=O)NC3CCCCCC3)cc2-c2ccccc2)cc1` registered an inhibition in data set [1] of 3%.

`Cc1ccc(-c2cc(CCCNC(=O)Nc3cccc(C(F)(F)F)c3)nn2-c2ccc(S(N)(=O)=O)cc2)cc1`: in data set [1], the inhibition was 12%.

In data set [1], `NS(=O)(=O)c1ccc(-n2nc(CCCNC(=O)Nc3ccc(Cl)cc3)cc2-c2ccccc2)cc1` had an inhibition of 15%.

The compound `NS(=O)(=O)c1ccc(-n2nc(CNC(=O)Nc3cccc(C(F)(F)F)c3)cc2-c2ccccc2)cc1` gave an inhibition in data set [1] of 17%.

In turn, `CS(=O)(=O)c1ccc(-n2nc(CCCNC(=O)Nc3cccc(C(F)(F)F)c3)cc2-c2ccccc2)cc1` had an inhibition in data set [1] of 6%.

In the case of `NS(=O)(=O)c1ccc(-n2nc(NC(=O)Nc3cccc(C(F)(F)F)c3)cc2-c2ccccc2)cc1`, the inhibition in data set [1] turned out to be 34%.

Compound `NS(=O)(=O)c1ccc(-n2nc(CCCNC(=O)NC3CCCCCC3)cc2-c2ccccc2)cc1` yielded an inhibition in data set [1] of 10%.

The compound `NS(=O)(=O)c1ccc(-n2nc(CCNC(=O)Nc3cccc(C(F)(F)F)c3)cc2-c2ccccc2)cc1` gave an inhibition in data set [1] of 22%.

On to `CC(C)(C)c1cc(CNC(=O)Nc2cccc(C(F)(F)F)c2)nn1-c1ccc(S(C)(=O)=O)cc1`, for which, in data set [1], the inhibition amounted to 2%.
